Reference: ChEMBL document CHEMBL1154352, “Toll-like receptor 7 selective synthetic oligoribonucleotide agonists: synthesis and structure-activity relationship studies” (J Med Chem, 2009)
Active and inactive are the calls of the source. The calls are words filed in the database; no cut-off is given here.

Legend:
Homo sapiens [1] = species on record: Homo sapiens; assay: Immunostimulatory activity in human mDC assessed as induction of IL12 at 100 ug/ml after 24 hrs; assay type: functional
How it was run: (§1)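 Human mDCs isolated from PBMCs by CD19+ B-cell depletion then BDCA1 positive selection; plated at 1 × 10^6 cells/mL, compounds in PBS, 37 °C for 24 h; supernatant cytokines by human Luminex multiplex. Representative of four independent experiments.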

PBMC [2] = assay: Immunomodulatory activity in human PBMC assessed as induction of TNFalpha after 24 hrs; assay type: functional, cell-based
How it was run: (§2)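 Human PBMCs plated at 5 × 10^6 cells/mL; compounds dissolved in PBS added at various concentrations, 37 °C for 24 h. Supernatant cytokines/chemokines quantified with human Luminex multiplex kit.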

Homo sapiens [3] = species on record: Homo sapiens; assay: Ratio of human TLR7 activity to human TLR8 activity
How it was run: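 TLR7/TLR8 ratio computed from fold NF-κB (SEAP reporter) activation in HEK293 cells stably expressing human TLR7 versus TLR8, compounds at 50 μg/mL, 18 h exposure; representative of three independent experiments.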

PBMC [4] = assay: Immunomodulatory activity in human PBMC assessed as induction of MIP1beta after 24 hrs; assay type: functional, cell-based; how it was run: as §2
Homo sapiens [5] = species on record: Homo sapiens; assay: Immunostimulatory activity in human pDC assessed as induction of IL6 at 100 ug/ml after 24 hrs; assay type: functional
How it was run: (§3)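 Human pDCs plated at 1 × 10^6 cells/mL; compounds in PBS added, 37 °C for 24 h; supernatant cytokines/chemokines by human Luminex multiplex kit.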

Homo sapiens [6] = species on record: Homo sapiens; assay: Immunostimulatory activity in human pDC assessed as induction of IFNalpha at 100 ug/ml after 24 hrs; assay type: functional; how it was run: as §3
PBMC [7] = assay: Immunomodulatory activity in human PBMC assessed as induction of TNFalpha at 50 ug/ml after 24 hrs; assay type: functional, cell-based; how it was run: as §2
Homo sapiens [8] = species on record: Homo sapiens; assay: Immunostimulatory activity in human mDC assessed as induction of IL6 at 100 ug/ml after 24 hrs; assay type: functional; how it was run: as §1
PBMC [9] = assay: Immunomodulatory activity in human PBMC assessed as induction of MCP1 after 24 hrs; assay type: functional, cell-based; how it was run: as §2
PBMC [10] = assay: Immunomodulatory activity in human PBMC assessed as induction of IFNalpha after 24 hrs; assay type: functional, cell-based; how it was run: as §2
PBMC [11] = assay: Immunomodulatory activity in human PBMC assessed as induction of MIP1alpha at 50 ug/ml after 24 hrs; assay type: functional, cell-based; how it was run: as §2
Mus musculus = assay: Immunomodulatory activity in C57BL/6 mouse assessed as induction of IL12 release at 25 mg/kg, sc after 2 hrs by ELISA; assay type: functional, organism-based; set-up: dose 25 mg/kg
How it was run: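 Female C57BL/6 wild-type mice, 5–8 weeks old, n=3; compounds given subcutaneously at 10 or 25 mg/kg. Retro-orbital blood at 2 h; serum cytokines by mouse Luminex multiplex or IL-12 ELISA.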

PBMC [12] = assay: Immunomodulatory activity in human PBMC assessed as induction of MCP1 at 50 ug/ml after 24 hrs; assay type: functional, cell-based; how it was run: as §2
PBMC [13] = assay: Immunomodulatory activity in human PBMC assessed as induction of IP10 at 50 ug/ml after 24 hrs; assay type: functional, cell-based; how it was run: as §2
PBMC [14] = assay: Immunomodulatory activity in human PBMC assessed as induction of IL10 after 24 hrs; assay type: functional, cell-based; how it was run: as §2
PBMC [15] = assay: Immunomodulatory activity in human PBMC assessed as induction of IFNalpha at 50 ug/ml after 24 hrs; assay type: functional, cell-based; how it was run: as §2
PBMC [16] = assay: Immunomodulatory activity in human PBMC assessed as induction of IL12 at 50 ug/ml after 24 hrs; assay type: functional, cell-based; how it was run: as §2
PBMC [17] = assay: Immunomodulatory activity in human PBMC assessed as induction of MIP1beta at 50 ug/ml after 24 hrs; assay type: functional, cell-based; how it was run: as §2
[18] = target: T1, Toll-like receptor 7 (Homo sapiens) (UniProt Q9NYK1); assay: Activation of human TLR7 expressed in HEK293XL assessed as fold induction of NF-kappaB activity at 50 ug/ml after 18 hrs by reporter gene assay relative to control
T1 sequence (whole entry): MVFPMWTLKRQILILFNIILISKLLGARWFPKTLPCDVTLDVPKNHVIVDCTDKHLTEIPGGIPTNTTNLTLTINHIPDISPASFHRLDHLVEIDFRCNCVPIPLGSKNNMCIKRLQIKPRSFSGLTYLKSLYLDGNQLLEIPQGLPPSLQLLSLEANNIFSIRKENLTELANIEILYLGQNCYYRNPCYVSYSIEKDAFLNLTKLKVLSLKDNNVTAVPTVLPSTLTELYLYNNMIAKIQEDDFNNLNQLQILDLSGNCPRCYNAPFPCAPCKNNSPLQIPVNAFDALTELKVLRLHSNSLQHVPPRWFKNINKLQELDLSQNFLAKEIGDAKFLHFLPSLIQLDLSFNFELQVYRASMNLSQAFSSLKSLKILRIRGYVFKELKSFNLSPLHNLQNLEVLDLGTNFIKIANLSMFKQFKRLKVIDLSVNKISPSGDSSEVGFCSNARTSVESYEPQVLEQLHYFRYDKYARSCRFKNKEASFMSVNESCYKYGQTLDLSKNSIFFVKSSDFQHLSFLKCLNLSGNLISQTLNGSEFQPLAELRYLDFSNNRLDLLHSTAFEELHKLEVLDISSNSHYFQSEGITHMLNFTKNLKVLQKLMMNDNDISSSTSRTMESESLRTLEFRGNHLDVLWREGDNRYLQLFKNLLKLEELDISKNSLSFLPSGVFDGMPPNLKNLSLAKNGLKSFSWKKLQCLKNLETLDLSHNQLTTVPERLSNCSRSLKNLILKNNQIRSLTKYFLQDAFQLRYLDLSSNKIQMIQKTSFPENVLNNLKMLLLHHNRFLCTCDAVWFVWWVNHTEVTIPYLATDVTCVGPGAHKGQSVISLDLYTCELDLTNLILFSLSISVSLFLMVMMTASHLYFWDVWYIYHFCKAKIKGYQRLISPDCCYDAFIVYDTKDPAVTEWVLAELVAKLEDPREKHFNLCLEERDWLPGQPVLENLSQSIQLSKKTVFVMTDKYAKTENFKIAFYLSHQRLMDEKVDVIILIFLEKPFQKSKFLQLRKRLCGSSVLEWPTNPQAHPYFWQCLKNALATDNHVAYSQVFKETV
How it was run: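 HEK293 cells stably expressing human TLR7 or TLR8, transiently transfected with SEAP reporter plasmid; medium replaced, SIMRA compounds added, 18 h incubation. Supernatant SEAP measured by QuantiBlue; expressed as fold increase in NF-κB activity over PBS control. Tabulated data at 50 μg/mL, representative of three independent experiments.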

Homo sapiens [19] = species on record: Homo sapiens; assay: Immunostimulatory activity in human pDC assessed as induction of IP10 at 100 ug/ml after 24 hrs; assay type: functional; how it was run: as §3
Homo sapiens [20] = species on record: Homo sapiens; assay: Immunostimulatory activity in human mDC assessed as induction of IP10 at 100 ug/ml after 24 hrs; assay type: functional; how it was run: as §1
PBMC [21] = assay: Immunomodulatory activity in human PBMC assessed as induction of IL1-beta at 50 ug/ml after 24 hrs; assay type: functional, cell-based; how it was run: as §2
Homo sapiens [22] = species on record: Homo sapiens; assay: Immunostimulatory activity in human mDC assessed as induction of IFNalpha at 100 ug/ml after 24 hrs; assay type: functional; how it was run: as §1
Homo sapiens [23] = species on record: Homo sapiens; assay: Immunostimulatory activity in human mDC assessed as induction of TNFalpha at 100 ug/ml after 24 hrs; assay type: functional; how it was run: as §1
PBMC [24] = assay: Immunomodulatory activity in human PBMC assessed as induction of IL6 at 50 ug/ml after 24 hrs; assay type: functional, cell-based; how it was run: as §2

Nc1ccn([C@@H]2O[C@H](COP(=O)(S)O[C@H]3[C@@H](O)[C@H](n4cnc5c(N)ncnc54)O[C@@H]3COP(=O)(S)O[C@H]3[C@@H](O)[C@H](n4cnc5c(N)ncnc54)O[C@@H]3CO)[C@@H](OP(=O)(S)OC[C@H]3O[C@@H](n4ccc(=O)[nH]c4=O)[C@H](O)[C@@H]3OP(=O)(S)OC[C@H]3O[C@@H](n4ccc5c(=O)[nH]c(N)nc54)[C@H](O)[C@@H]3OP(=O)(S)OC[C@H]3O[C@@H](n4cnc5c(N)ncnc54)[C@H](O)[C@@H]3OP(=O)(S)OC[C@H]3O[C@@H](n4ccc(N)nc4=O)[C@H](O)[C@@H]3OP(=O)(S)OC[C@H]3O[C@@H](n4ccc5c(=O)[nH]c(N)nc54)[C@H](O)[C@@H]3OP(=O)(S)OC[C@H]3O[C@@H](n4ccc(N)nc4=O)[C@H](O)[C@@H]3OP(=O)(S)OC[C@H]3O[C@@H](n4ccc(=O)[nH]c4=O)[C@H](O)[C@@H]3OP(=O)(S)OC[C@H]3O[C@@H](n4ccc(=O)[nH]c4=O)[C@H](O)[C@@H]3OP(=O)(S)OCC(O)COP(=O)(S)O[C@H]3[C@@H](O)[C@H](n4ccc(=O)[nH]c4=O)O[C@@H]3COP(=O)(S)O[C@H]3[C@@H](O)[C@H](n4ccc(=O)[nH]c4=O)O[C@@H]3COP(=O)(S)O[C@H]3[C@@H](O)[C@H](n4ccc(N)nc4=O)O[C@@H]3COP(=O)(S)O[C@H]3[C@@H](O)[C@H](n4ccc5c(=O)[nH]c(N)nc54)O[C@@H]3COP(=O)(S)O[C@H]3[C@@H](O)[C@H](n4ccc(N)nc4=O)O[C@@H]3COP(=O)(S)O[C@H]3[C@@H](O)[C@H](n4cnc5c(N)ncnc54)O[C@@H]3COP(=O)(S)O[C@H]3[C@@H](O)[C@H](n4ccc5c(=O)[nH]c(N)nc54)O[C@@H]3COP(=O)(S)O[C@H]3[C@@H](O)[C@H](n4ccc(=O)[nH]c4=O)O[C@@H]3COP(=O)(S)O[C@H]3[C@@H](O)[C@H](n4ccc(N)nc4=O)O[C@@H]3COP(=O)(S)O[C@H]3[C@@H](O)[C@H](n4cnc5c(N)ncnc54)O[C@@H]3COP(=O)(S)O[C@H]3[C@@H](O)[C@H](n4cnc5c(N)ncnc54)O[C@@H]3CO)[C@H]2O)c(=O)n1 (stereo not given in full)
Activity (Homo sapiens [1]): Active
Activity (PBMC [2]): Dose-dependent effect
Ratio (Homo sapiens [3]): 53.8
Activity (PBMC [4]): Dose-dependent effect
Activity (Homo sapiens [5]): Active
Activity (Homo sapiens [6]): Active
Activity (PBMC [7]): 39 pg/mL
Activity (Homo sapiens [8]): Active
Activity (PBMC [9]): Dose-dependent effect
Activity (PBMC [10]): Dose-dependent effect
Activity (PBMC [11]): 2200 pg/mL
Activity (Mus musculus): Active
Activity (PBMC [12]): 42100 pg/mL
Activity (PBMC [13]): 1020 pg/mL
Activity (PBMC [14]): Dose-dependent effect
Activity (PBMC [15]): 434 pg/mL
Activity (PBMC [16]): 223 pg/mL
Activity (PBMC [17]): 5880 pg/mL
fold change (FC) [18]: 21.5
Activity (Homo sapiens [19]): Active
Activity (Homo sapiens [20]): Active
Activity (PBMC [21]): 47 pg/mL
Activity (Homo sapiens [22]): Active
Activity (Homo sapiens [23]): Active
Activity (PBMC [24]): 791 pg/mL
